# ChEMBL document CHEMBL3856193, “Combretastatin A-4 analogues with benzoxazolone scaffold: Synthesis, structure and biological activity” (Eur J Med Chem, 2016)
# Active and inactive are the calls of the source. The calls are words filed in the database; no cut-off is given here.
# What was measured:
# [1] = test system: EA.hy 926; test: Induction of apoptosis in human EAhy926 cells assessed as increase in apoptotic cells at growth inhibitory IC50 measured after 48 hrs by Annexin V-FITC/propidium iodide staining-based flow cytometric analysis relative to control; format: functional, cell-based
# [2] = Cytostatic activity against human NHEK cells assessed as cell survival up to 25 uM measured after 72 hrs by MTT assay relative to control; format: ADME, cell-based; settings: read-out: Survival
# [3] = Cytostatic activity against human MDA-MB-231 cells assessed as cell survival up to 25 uM measured after 72 hrs by MTT assay relative to control; format: functional
# [4] = Cell cycle arrest in human HepG2 cells assessed as decrease in G0/G1 phase at growth inhibitory IC50 measured after 24 hrs by propidium iodide-staining based FACS analysis; format: functional
# [5] = test system: HepG2; test: Induction of apoptosis in human HepG2 cells assessed as necrotic cells at 0.11 uM measured after 48 hrs by Annexin V-FITC/propidium iodide staining-based flow cytometric analysis relative to control; format: functional
# [6] = Cell cycle arrest in human HepG2 cells assessed as decrease in accumulation of G2/M phase at growth inhibitory IC50 measured after 72 hrs by propidium iodide-staining based FACS analysis; format: functional
# [7] = Antiproliferative activity against CA-4-resistant human HT-29 cells measured after 72 hrs by MTT assay; format: functional, cell-based; settings: HT-29, 72 h
# How it was run: (§1)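 Cells seeded at 1 × 10^4 per well and left 24 h, then exposed to graded compound concentrations (stock 2 mmol/L in DMSO, final DMSO 0.01% in medium) for 72 h at 37 °C in humidified CO2. MTT (5 mg/mL) added for 3 h; formazan dissolved in 0.1 N HCl/isopropanol and read at 550/630 nm. Eight replicate wells per concentration; IC50 from curve fitting.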
# [8] = species on record: Sus scrofa; test: Inhibition of porcine brain tubulin polymerization at 10 uM measured every 1 min for 40 mins in presence of GTP
# [9] = Growth inhibition of human HepG2 cells measured after 72 hrs by MTT assay; format: functional, cell-based; settings: HepG2, 72 h
# How it was run: (§2)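 Cells seeded at 1 x 10^4/100 µL, treated 24 h later with drug diluted from 2 mmol/L DMSO stock (0.01% DMSO final), 72 h incubation. MTT added for 3 h at 37°C, formazan dissolved in 0.1 N HCl/isopropanol, OD read at 550/630 nm. Eight replicates per concentration, mean ± SD. IC50 from curve fitting. Cells kept at 37°C in humidified CO2.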
# [10] = Antiproliferative activity against human MCF10A cells measured after 72 hrs by MTT assay; format: cell-based; settings: MCF-10A; how it was run: as §1
# [11] = Antiproliferative activity against mouse Colon 26 cells measured after 72 hrs by MTT assay; format: functional, cell-based; settings: Colon 26, 72 h; how it was run: as §1
# [12] = Growth inhibition of human K562 cells measured after 72 hrs by MTT assay; format: functional, cell-based; settings: K562, 72 h; how it was run: as §2
# [13] = species on record: Sus scrofa; test: Induction of porcine brain tubulin polymerization assessed as time required to reach maxium effect at 10 uM measured every 1 min for 40 mins in presence of GTP
# [14] = Cytostatic activity against human MCF7 cells assessed as cell survival up to 25 uM measured after 72 hrs by MTT assay relative to control; format: functional
# [15] = test system: HepG2; test: Induction of apoptosis in human HepG2 cells assessed as increase in apoptotic cells at growth inhibitory IC50 measured after 48 hrs by Annexin V-FITC/propidium iodide staining-based flow cytometric analysis relative to control; format: functional, cell-based
# [16] = Cell cycle arrest in human HepG2 cells assessed as accumulation of cells with 4N DNA content at growth inhibitory IC50 measured after 24 hrs by propidium iodide-staining based FACS analysis relative to control; format: functional; parameters: scale not given: the % may be the effect or the level left
# [17] = Cell cycle arrest in human HepG2 cells assessed as accumulation of hypoploid sub-G1 cells at growth inhibitory IC50 measured after 72 hrs by propidium iodide-staining based FACS analysis; format: functional
# [18] = Cell cycle arrest in human HepG2 cells assessed as accumulation in G2/M phase at growth inhibitory IC50 measured after 8 hrs by propidium iodide-staining based FACS analysis (reference value: 28%); format: functional; parameters: scale not given: the % may be the effect or the level left
# [19] = Cytostatic activity against human HaCaT cells assessed as cell survival up to 25 uM measured after 72 hrs by MTT assay relative to control; format: functional
# [20] = Cell cycle arrest in human HepG2 cells assessed as >4N DNA content at growth inhibitory IC50 measured after 24 hrs by propidium iodide-staining based FACS analysis relative to control; format: functional; parameters: scale not given: the % may be the effect or the level left
# [21] = Cell cycle arrest in human HepG2 cells assessed as decrease in S phase at growth inhibitory IC50 measured after 24 hrs by propidium iodide-staining based FACS analysis; format: functional
# [22] = Growth inhibition of human EAhy926 cells measured after 72 hrs by MTT assay; format: functional, cell-based; settings: EA.hy 926, 72 h; how it was run: as §2
# [23] = species on record: Sus scrofa; test: Inhibition of porcine brain tubulin polymerization at 50 uM measured every 1 min for 40 mins in presence of GTP
# [24] = test system: EA.hy 926; test: Antiangiogenic activity against human EAhy926 assessed as inhibition of capillary tube formation at 0.11 uM after 72 hrs by matrigel assay; format: functional
# How it was run: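 EA.hy 926 cells (4 x 10^4) plated onto Matrigel pre-set 30 min at 37°C in complete DMEM; after 24 h medium replaced by EBM2 alone (control) or EBM2 with 0.28 µM or 0.11 µM drug. Capillary tube formation followed by inverted microscopy up to 72 h.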
# [25] = test system: EA.hy 926; test: Induction of apoptosis in human EAhy926 cells assessed as necrotic cells at 0.11 uM measured after 48 hrs by Annexin V-FITC/propidium iodide staining-based flow cytometric analysis relative to control; format: functional
# [26] = Antiproliferative activity against CA-4-resistant human A549 cells measured after 72 hrs by MTT assay; format: functional, cell-based; settings: A549, 72 h; how it was run: as §1
# [27] = Solubility of compound in water; format: physicochemical; settings: buffer
smiles,measurement,setting,value
COc1ccc(/C=C\c2cc(OC)c(OC)c(OC)c2)cc1O [COMBRETASTATIN A4],Activity,[1],Active
same,viability at 72 h,[2],40%
same,Survival,[3],50%
same,Activity,[4],Active
same,Activity,[5],20%
same,Activity,[6],Active
same,IC50,[7],2.61 µM
same,inhibition,[8],Active
same,IC50,[9],0.11 µM
same,IC50,[10],1.17 µM
same,IC50,[11],0.44 µM
same,IC50,[12],< 0.1 µM
same,TIME,[13],0.383 h
same,Survival,[14],35%
same,Activity,[15],Active
same,Activity,[16],77%
same,Activity,[17],Active
same,Activity,[18],33%
same,Survival,[19],15%
same,Activity,[20],9%
same,Activity,[21],Active
same,IC50,[22],0.17 µM
same,inhibition,[23],Active
same,inhibition,[24],Active
same,Activity,[25],20%
same,IC50,[26],3.01 µM
COc1ccc(/C=C\c2cccc3oc(=O)n(C)c23)cc1OC,IC50,[9],> 50 µM
same,IC50,[12],2.07 µM
same,IC50,[22],> 50 µM
COc1ccc(/C=C\c2cc(OC)c(OC)c(OC)c2)cc1N.Cl,solubility,[27],Soluble
COc1ccc(/C=C\c2ccc3c(c2)oc(=O)n3C)cc1OC,IC50,[9],38.3 µM
same,IC50,[12],> 50 µM
same,IC50,[22],> 50 µM
